The nature of the data set: Toxicity liver stage against HepG2, at 10uM. Format: cell-based. Conditions: human, HepG2-A16-CD81EGFP cells; read-out: INHIBITION
Also noted: test concentration 10 uM, cell line HepG2-A16-CD81EGFP. A digest of the protocol: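 Uninfected HepG2-A16-CD81EGFP cells, 3 × 10^3 per well, 1536-well, plated on prespotted compound at 10 μM final, parasite-free screening media added to match infected plates; puromycin 10 μM positive, DMSO 0.5% negative; run in parallel with 48 h PbLuc assay at 37 °C, 5% CO2; viability by CellTiter-Glo luminescence, normalized to controls.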

The structures appear in SMILES notation.

`NC(=O)C(Nc1ccc(Cl)cc1)c1ccc(F)cc1` (configuration not stated): the cytotoxicity at 10 µM was -0.82%. The same measure for `Cc1nn(C)cc1CN(C)Cc1cc2c(cc1OC(F)F)OCO2`: -3.53%; for `CC(C(=O)NCc1ccnc(OC2CCCC2)c1)n1cncn1` (configuration not stated): 10.4%. The same measure for `O=C(c1cn(-c2cc(N3CCSCC3)ncn2)cn1)N1CCOCC1`: 14.9%; for `CN1CCC2(CCCN(c3nccc(C(F)(F)F)n3)C2)CC1`: 4.14%; for `CC1=C[C@@H](CN2CCOCC2)[C@H](C(C)C)C[C@H]1Cc1nnc(C)o1`: -5.07%. Next, `CN1CCN(Cc2ccccc2CNC(=O)c2ccc(Br)cc2F)CC1`: 4.65%. In the case of `O=C(Nc1ccccc1)N1C[C@@H]2C[C@H](C(=O)N3CCCC3)[C@H](C1)O2`, the cytotoxicity at 10 µM is -3.29%. Next, `Cc1cc2n(n1)CC(CNC1CCN(C(=O)C3CC3)CC1)CN2` (configuration not stated): 5.17%; `CCc1nccn1C1CCCN(C(=O)c2ccc(C(=O)NC)nc2)C1` (configuration not stated): -6.33%. The same measure for `CCC(NC(=O)c1cccc(N2CCCC2=O)c1)c1ccc(OC)cc1` (configuration not stated): -62.3%; for `O=C(NC1CCCC1)c1nc2c(o1)CN(C(=O)CCO)C2`: 5.38%. Next, `COc1cccc(-c2noc(C3CCN(Cc4cn(C)nc4C)C3)n2)c1` (configuration not stated): 11.4%; `Cc1ncsc1CN1C[C@@H]2CC[C@H]1CN(Cc1ccccc1)C2`: -14.1%; `COc1ccc(C(C(=O)O)N2CCN(C3CCCC3)CC2)cc1C` (configuration not stated): -8.77%. As for `Cc1sc2ncnc(N3CCCC3Cn3cccn3)c2c1C` (configuration not stated), the cytotoxicity at 10 µM worked out at 2.62%. Next, `CN1CCCn2c(nc(CNC(=O)c3nccn3C)cc2=O)C1`: 4.68%; `c1cnc(N2CCC(OCCN3CCCCC3)C2)nc1` (configuration not stated): -47.3%; `CC(=O)N1CCC2(C1)c1ccccc1S(=O)(=O)N2Cc1ccccc1` (configuration not stated): -127%. Turning to `CCC(NC(=O)c1cccc2[nH]ccc12)C(=O)N1CCOCC1` (configuration not stated), the cytotoxicity at 10 µM is -4.1%. Next, `CNC(=O)CN(C)c1cncc(OCC(C)C)n1`: 0.137%; `CCOc1cccc(C(C)NCc2c(C)nn(C)c2N(C)C)c1` (configuration not stated): 5.22%; `Cc1noc(C)c1-c1nc(C2CCCNC2)ccc1CO` (configuration not stated): -21.3%. The same measure for `Cc1nonc1C1CCCN1C(=O)CCc1cc2n(n1)CCCNC2` (configuration not stated): -5.65%; for `CCc1cnc(C)nc1NC1CC(=O)N(CC2CCCCC2)C1` (configuration not stated): -6.38%; for `Cc1cc(F)ccc1S(=O)(=O)NCC(O)c1cccn1C` (configuration not stated): -5.62%. Next, `COCCNC(=O)N1CCN(C(C)C(=O)NC2CCCC2)CC1` (configuration not stated): 1.16%; `C1CC(N2Cc3nnn(CC4CC4)c3C(COCC3CC3)C2)C1` (configuration not stated): 5.57%.

With `CC1(NC(=O)CNC(=O)C(C)(C)C)CCc2ccccc2C1` (configuration not stated), the cytotoxicity at 10 µM is -3.67%. The same measure for `Cc1nc(C)n(C2CCCN(C(=O)c3ccc(CN(C)C)cc3)C2)n1` (configuration not stated): -1.6%; for `CCc1nccn1-c1cncc(C2CCCN2CC(=O)N2CCCC2)n1` (configuration not stated): 0.193%; for `CC(C)N1CCC(N2CCN(C3CCCCC3)CC2CCO)CC1` (configuration not stated): -9.63%. Next, `Cc1ccc(N2CC[C@@H]3CN(Cc4cc[nH]n4)C[C@@H]3C2)nn1`: 3.47%. For `COC(=O)c1ccc(S(=O)(=O)NCC(C)(O)c2cccs2)cc1` (configuration not stated), the cytotoxicity at 10 µM was -6.87%. The same measure for `CC(C)c1cc(NCC2(CO)CCC2)ncn1`: 4.66%; for `O=C(CN1C(=O)CC2(CCCC2)C1=O)NCCc1nccs1`: 0.566%; for `CC(CN1CCOCC1)N(Cc1ccccc1)Cc1ccncc1` (configuration not stated): 5.5%. The same measure for `O=C(CCC1CCCO1)NCc1ccnc(-n2cccn2)c1` (configuration not stated): -14.6%; for `CCNC(=O)NCCCn1nc2ccccn2c1=O`: -18.2%; for `Cc1nn(Cc2ccccc2)c(C)c1CNC1CCc2ncnn2C1` (configuration not stated): -1.04%. Next, `Oc1cccc(CN2C[C@@H]3CC[C@H]2CN(Cc2cccnc2)C3)c1`: -121%; `CCNc1ncc(C(=O)NC(c2ccccc2)c2ccco2)cn1` (configuration not stated): 5.94%; `CCC(C(=O)N(Cc1ccccc1OC)C1CC1)n1cccn1` (configuration not stated): -44%.

Turning to `CCN1CCN(S(=O)(=O)c2cc(Cl)c(Cl)cc2C)CC1`, the cytotoxicity at 10 µM is 2.28%. Next, `O=C(NC1(c2nnn(Cc3ccncc3)n2)CCCC1)c1ccccc1`: 21%; `O=C(c1cc(-c2cccnc2)[nH]n1)N1CCCC(c2cnccn2)C1` (configuration not stated): 6.21%; `O=C(Nc1cccn(CC(F)(F)F)c1=O)c1ccc(F)cc1`: 14.3%. On to `CSCCC(NC(=O)c1ccc2ccccc2n1)C(=O)O` (configuration not stated), for which the cytotoxicity at 10 µM was -3.09%. For `COCC(=O)Nc1ccccc1-c1ccc(=O)n(C)n1`, the cytotoxicity at 10 µM was found to be 4.51%. Next, `Cc1nc(N2CCCN(c3ncccn3)CC2)c2cnn(C)c2n1`: 0.977%; `CN(C)Cc1nn(C)c2c1CCN(S(=O)(=O)c1cccs1)C2`: 4.52%; `Nc1nc2c(c(N3CCCC(OCc4ccccn4)C3)n1)CCNCC2` (configuration not stated): -11.4%. The same measure for `COc1ncnc2c1CCN(c1cc(C(F)(F)F)ncn1)CC2`: -1.42%; for `CN(C)S(=O)(=O)c1ccc2c(c1)N(Cc1nccn1C)CCC2`: 2.26%; for `O=C(Nc1cccnc1)[C@H]1CN(Cc2nccs2)C[C@H]2OCC[C@@H]12`: 2.88%.

For `O=C(CN1CCOCC1)N(c1ccccc1)c1ccccc1`, the cytotoxicity at 10 µM was -11.8%.

Consider `c1cncc(CN2CCc3c(nnn3CC3CC3)C2COCC2CC2)c1` (configuration not stated), for which the cytotoxicity at 10 µM was determined as 3.88%.

With `Cc1nn(C)c(C)c1C1COCCN1C(=O)c1cc(F)ccc1F` (configuration not stated), the cytotoxicity at 10 µM was found to be 3.38%. Next, `Cc1cnc(CNC(=O)NCCOc2ncccc2Cl)s1`: 8.35%; `CC(=O)N(C)Cc1cccc(NC(=O)c2cnn(C)c2C)c1`: 3.5%. Next, `NCCc1c(-c2ccc(F)cc2)[nH][nH]c1=O`: -1.3%; `COCc1nc2cc(NCc3ccc(CO)o3)ccc2o1`: -16.2%.

Regarding `CN(C)C(=O)CN(C)C(=O)c1csc(Br)c1`, the cytotoxicity at 10 µM turned out to be 12.3%.

On to `Cc1cc(F)cc(S(=O)(=O)NCCCN2CCC(O)CC2)c1`, for which the cytotoxicity at 10 µM is -20.1%. The same measure for `CNC(=O)C1CCN(Cc2cc3c(cc2O)CCC3)CC1`: 4.83%.

With `CCN1CCCC(O)(CN(C)Cc2ccccc2F)C1` (configuration not stated), the cytotoxicity at 10 µM is -6.43%. Regarding `CC1CCN(c2nccn3c(=O)[nH]nc23)CC1`, the cytotoxicity at 10 µM came to 6.09%. Next, `O=C(c1ccc(=O)[nH]c1)N1C[C@H]2CC[C@@H](C1)N(Cc1ccccc1)C2`: -100%; `CN(C)Cc1ccc(C2CCCCN2C(=O)c2cc(C3CC3)n[nH]2)cc1` (configuration not stated): -9.09%. The same measure for `O=C(Nc1ccc(-c2csnn2)cc1)N1CCC(N2CCCC2)C1` (configuration not stated): -8.79%; for `Cc1cc(CN2C[C@@H]3CCCO[C@@H]3[C@H](NS(C)(=O)=O)C2)no1`: 11.5%; for `O=C1COC2(CCN(C(=O)[C@H]3CCCO3)CC2)CN1Cc1ccccn1`: -0.524%.

Take `CCc1[nH]c2c(CNc3nc(C)cc(NC)n3)cc(C)cc2c1C`: the cytotoxicity at 10 µM was -22.4%. `COCC1CC2(CCN(C(=O)c3ccc(F)cc3C)CC2)CO1` (configuration not stated): the cytotoxicity at 10 µM is -108%. Next, `CNC(=O)COc1ccc(CNc2c(Cl)cccc2C#N)cc1`: -55.9%; `COc1cc(N2C[C@@H]3COC[C@]3(COc3ccccn3)C2)ncn1`: 1.35%.

With `Cc1n[nH]c(C)c1C1COCCN1C(=O)c1cccc(F)c1F` (configuration not stated), the cytotoxicity at 10 µM is -8.45%. The same measure for `Cc1cc(N2CCCCCC2)n2nc(C)c(C)c2n1`: -6.23%; for `COc1ccc(C(=O)N2CC[C@](C)(O)[C@H](C)C2)cc1N1CCOCC1`: 14.9%. The same measure for `Cc1n[nH]c(SCC(=O)NC(c2ccccn2)C(C)C)n1` (configuration not stated): -2.62%. Next, `COc1c(C2CCCN2Cc2cn3ccsc3n2)c(C)nn1C` (configuration not stated): -51.2%.

`Cc1cc(C)c(Cn2cncn2)cc1CN1CC[C@H](CO)[C@@H](O)C1`: the cytotoxicity at 10 µM is -5.42%. Consider `Cc1nnc(CN(Cc2ccc(Cl)c(Cl)c2)C2CC2)o1`, for which the cytotoxicity at 10 µM worked out at 4.85%.

As to `Cn1ncc2c1C(COCC1CC1)CN(C(=O)c1cscn1)C2` (configuration not stated), the cytotoxicity at 10 µM was -76%. Next, `CCOc1ccc(NC(=O)Cn2cc(I)cn2)cc1`: 9.84%; `Cc1noc(CNC2CCCN(Cc3noc(C4CC4)n3)C2)n1` (configuration not stated): -1.7%; `COc1ccc(C(=O)C2CCCN(c3cc(OC)ncn3)C2)c(C)c1` (configuration not stated): 48%. `CC(=O)N1CCC(c2nccnc2CNC(=O)c2cc[nH]n2)CC1`: the cytotoxicity at 10 µM was -6.27%. As to `COc1ccc(COCC(O)CNC(=O)c2cc(C)oc2C)cc1` (configuration not stated), the cytotoxicity at 10 µM is -13.3%. Next, `O=C(O)c1ccccc1-n1cnc(CN2CCc3ccccc3C2)c1`: 13.6%. Next, `O=C(CCNC(=O)c1ccoc1)Nc1ccc(F)cc1F`: -6.44%. With `CN(Cc1ccco1)Cc1cnc2n1CCN(c1ccccn1)CC2`, the cytotoxicity at 10 µM was -0.48%. The same measure for `CCn1ccnc1CN1CCN(C(C)C)CC1C` (configuration not stated): -6.58%.

`O=S(=O)(NCCCn1cncn1)c1ccc2c(c1)CCCC2`: the cytotoxicity at 10 µM is 4.16%. Next, `O=C1CC[C@H]2CN(Cc3cccnc3)CC[C@H]2N1CCc1c[nH]cn1`: -1.36%. For `COc1ccccc1CN(Cc1cccnc1)Cc1c[nH]c(C)n1`, the cytotoxicity at 10 µM was found to be 6.43%. The same measure for `Cc1oncc1C(=O)N1C[C@H](OCc2ccccn2)[C@H]2OCCC[C@H]21`: -0.385%.

Values taken from ChEMBL document CHEMBL4513216, “Probing the Open Global Health Chemical Diversity Library for Multistage-Active Starting Points for Next-Generation Antimalarials” (ACS Infect Dis, 2020).
